Assay results reported in ChEMBL document CHEMBL1165950, “Design and synthesis of new potent anticancer pyrazoles with high FLT3 kinase inhibitory selectivity” (Bioorg Med Chem, 2010).

How the values were obtained:
Type in all cases: functional
EKVX = test: Cytotoxicity against human EKVX cells assessed as cell growth at 1 uM after 48 hrs by sulforhodamine B assay; conditions: read-out: Activity
NCI-H23 = test: Cytotoxicity against human NCI-H23 cells assessed as cell growth at 1 uM after 48 hrs by sulforhodamine B assay; conditions: NCI-H23, 48 h, read-out: Activity
IGROV-1 = test: Cytotoxicity against human IGROV1 cells assessed as cell growth at 10 uM; conditions: read-out: Activity
Outline: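 Single-dose NCI-60 screen at 10 µM. Cells were grown in RPMI 1640 with 5% FBS and 2 mM L-glutamine, then treated for 48 h at 37 °C. Protein was measured by SRB staining with absorbance at 515 nm. Percentage growth was recorded, and inhibition percentage was calculated as 100 minus growth percentage.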

SK-OV-3 [1] = test: Cytotoxicity against human SKOV3 cells assessed as cell growth at 10 uM; conditions: read-out: Activity
Outline: (§1)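 NCI-60 screen: cells grown in RPMI 1640 with 5% FBS and 2 mM L-glutamine, plated at 5000–40,000 cells/well according to doubling time, and preincubated 24 h at 37 °C, 5% CO2. The single 10 µM dose (DMSO stock) was added, then incubated 48 h. Cells were TCA-fixed and stained with 0.4% SRB, read at 515 nm, and growth % calculated against time-zero and control plates.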

RXF 393 = test: Cytotoxicity against human RXF393 cells assessed as cell growth at 10 uM; conditions: read-out: Activity; outline: as §1
TK-10 = test: Cytotoxicity against human TK10 cells assessed as cell growth at 10 uM; conditions: read-out: Activity; outline: as §1
MOLT-4 = test: Cytotoxicity against human MOLT4 cells assessed as cell growth at 0.01 uM after 48 hrs by sulforhodamine B assay; conditions: MOLT-4, 48 h, read-out: Activity
HOP-62 = test: Cytotoxicity against human HOP62 cells assessed as cell growth at 0.01 uM after 48 hrs by sulforhodamine B assay; conditions: HOP-62, 48 h, read-out: Activity
HCC 2998 = test: Cytotoxicity against human HCC2998 cells assessed as cell growth at 0.01 uM after 48 hrs by sulforhodamine B assay; conditions: HCC 2998, 48 h, read-out: Activity
SW-620 = test: Cytotoxicity against human SW620 cells assessed as cell growth at 0.01 uM after 48 hrs by sulforhodamine B assay; conditions: SW-620, 48 h, read-out: Activity
CCRF-CEM = test: Growth inhibition of human CCRF-CEM cells after 48 hrs by sulforhodamine B assay
Outline: (§2)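 NCI five-dose SRB assay in RPMI 1640 with 5% FBS and 2 mM L-glutamine. Cells were preincubated 24 h, then exposed 48 h at 37 °C to five concentrations (10-fold or half-log serial dilutions from DMSO stocks). TCA fixation, SRB staining, and absorbance at 515 nm followed. IC50 was taken where [(Ti−Tz)/(C−Tz)]×100 = 50, with Tz as time-zero cell density.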

CAKI-1 = test: Cytotoxicity against human Caki1 cells assessed as cell growth at 0.001 uM after 48 hrs by sulforhodamine B assay; conditions: CAKI-1, 48 h, read-out: Activity
UO-31 = test: Cytotoxicity against human UO31 cells assessed as cell growth at 0.001 uM after 48 hrs by sulforhodamine B assay; conditions: UO-31, 48 h, read-out: Activity
HCT-116 = test: Growth inhibition of human HCT116 cells after 48 hrs by sulforhodamine B assay; conditions: HCT-116, 48 h; for CC50: read-out: LC50 (the source's name)
Outline: (§3)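 NCI 60-cell screen, five-dose mode. Cells grown in RPMI 1640 with 5% FBS and 2 mM L-glutamine and plated at 5000-40,000 cells/well according to doubling time. After 24 h preincubation, a Tz plate was TCA-fixed. Five concentrations (10-fold or 1/2 log dilutions) were applied for 48 h at 37 °C. SRB staining read at 515 nm. IC50 taken from [(Ti-Tz)/(C-Tz)]×100 = 50.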

Malme-3M [2] = test: Growth inhibition of human MALME-3M cells after 48 hrs by sulforhodamine B assay; conditions: for CC50: read-out: LC50 (the source's name); outline: as §3
M14 = test: Growth inhibition of human M14 cells after 48 hrs by sulforhodamine B assay; conditions: M14, 48 h; for CC50: read-out: LC50 (the source's name); outline: as §3
OVCAR-4 = test: Growth inhibition of human OVCAR4 cells after 48 hrs by sulforhodamine B assay; conditions: OVCAR-4, 48 h; for CC50: read-out: LC50 (the source's name); outline: as §3
A498 = test: Growth inhibition of human A498 cells after 48 hrs by sulforhodamine B assay; conditions: A498, 48 h; outline: as §2
SN12C = test: Growth inhibition of human SN12C cells after 48 hrs by sulforhodamine B assay; outline: as §3
SK-OV-3 [3] = test: Cytotoxicity against human SKOV3 cells assessed as cell growth at 1 uM after 48 hrs by sulforhodamine B assay; conditions: SK-OV-3, 48 h, read-out: Activity
MDA-MB-231 = test: Cytotoxicity against human MDA-MB-231 cells assessed as cell growth at 1 uM after 48 hrs by sulforhodamine B assay; conditions: MDA-MB-231, 48 h, read-out: Activity
[4] = Cytotoxicity against human Hs 578T cells assessed as cell growth at 1 uM after 48 hrs by sulforhodamine B assay; conditions: read-out: Activity
NCI-H322M [5] = test: Cytotoxicity against human NCI-H322M cells assessed as cell growth at 10 uM; conditions: read-out: Activity; outline: as §1
NCI-H322M [6] = test: Cytotoxicity against human NCI-H322M cells assessed as cell growth at 10 uM after 48 hrs by sulforhodamine B assay; conditions: read-out: Activity
SNB-75 = test: Cytotoxicity against human SNB75 cells assessed as cell growth at 10 uM after 48 hrs by sulforhodamine B assay; conditions: SNB-75, 48 h, read-out: Activity
Malme-3M [7] = test: Cytotoxicity against human MALME-3M cells assessed as cell growth at 10 uM after 48 hrs by sulforhodamine B assay; conditions: read-out: Activity
OVCAR-8 = test: Cytotoxicity against human OVCAR8 cells assessed as cell growth at 10 uM after 48 hrs by sulforhodamine B assay; conditions: OVCAR-8, 48 h, read-out: Activity
SK-OV-3 [8] = test: Cytotoxicity against human SKOV3 cells assessed as cell growth at 10 uM after 48 hrs by sulforhodamine B assay; conditions: SK-OV-3, 48 h, read-out: Activity
BT-549 = test: Cytotoxicity against human BT549 cells assessed as cell growth at 10 uM after 48 hrs by sulforhodamine B assay; conditions: BT-549, 48 h, read-out: Activity
Outline: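 NCI-60 five-dose screen. Cells were grown in RPMI 1640 with 5% FBS and 2 mM L-glutamine, plated at 5000–40,000 cells/well and preincubated for 24 h. Time-zero plates were TCA-fixed. DMSO-solubilized drug was added at five concentrations (10-fold or ½-log serial dilutions) for 48 h at 37 °C, 5% CO2. Cells were TCA-fixed, stained with 0.4% SRB and read at 515 nm. Percent growth used time-zero, control and test absorbances.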

Cc1cc(O)cc(-c2nn(CC#N)cc2-c2ccnc(-c3ccc(N(C)C)cc3)c2)c1
growth at 1 µM (EKVX): 29% | growth at 1 µM (NCI-H23): 24% | growth at 10 µM (IGROV-1): 44% | growth at 10 µM (SK-OV-3 [1]): 18% | growth at 10 µM (RXF 393): 64.7% | growth at 10 µM (TK-10): 52.5% | growth at 0.01 µM (MOLT-4): 96% | growth at 0.01 µM (HOP-62): 89% | growth at 0.01 µM (HCC 2998): 88% | growth at 0.01 µM (SW-620): 90% | GI50 (CCRF-CEM): 3.59 µM | LC50 (CCRF-CEM): > 100 µM | TGI (CCRF-CEM): > 100 µM | growth at 0.001 µM (CAKI-1): 103% | growth at 0.001 µM (UO-31): 89% | GI50 (HCT-116): 2.71 µM | TGI (HCT-116): 10.4 µM | CC50 (HCT-116): 41.9 µM | GI50 (Malme-3M [2]): 4.56 µM | TGI (Malme-3M [2]): 39.2 µM | CC50 (Malme-3M [2]): > 100 µM | GI50 (M14): 1.83 µM | TGI (M14): 4.76 µM | CC50 (M14): 20.4 µM | GI50 (OVCAR-4): 4.85 µM | TGI (OVCAR-4): > 100 µM | CC50 (OVCAR-4): > 100 µM | GI50 (A498): 3.03 µM | LC50 (A498): > 100 µM | TGI (A498): 13.4 µM | GI50 (SN12C): 4.28 µM | LC50 (SN12C): > 100 µM | TGI (SN12C): 30 µM | growth at 1 µM (SK-OV-3 [3]): -11% | growth at 1 µM (MDA-MB-231): 11% | growth at 1 µM [4]: -15% | growth at 10 µM (NCI-H322M [5]): 94.1% | growth at 10 µM (NCI-H322M [6]): -11% | growth at 10 µM (SNB-75): -26% | growth at 10 µM (Malme-3M [7]): -19% | growth at 10 µM (OVCAR-8): -5% | growth at 10 µM (SK-OV-3 [8]): -38% | growth at 10 µM (BT-549): -43%

COc1cc(C)cc(-c2c(-c3ccnc(-c4ccc(C(C)=O)cc4)c3)cnn2CC#N)c1
growth at 1 µM (EKVX): 37% | growth at 1 µM (NCI-H23): 19% | growth at 10 µM (IGROV-1): 98.5% | growth at 10 µM (SK-OV-3 [1]): 97.8% | growth at 10 µM (RXF 393): 54.8% | growth at 10 µM (TK-10): 72.6% | growth at 0.01 µM (MOLT-4): 99% | growth at 0.01 µM (HOP-62): 81% | growth at 0.01 µM (HCC 2998): 98% | growth at 0.01 µM (SW-620): 88% | GI50 (CCRF-CEM): 2.97 µM | LC50 (CCRF-CEM): > 100 µM | TGI (CCRF-CEM): > 100 µM | growth at 0.001 µM (CAKI-1): 104% | growth at 0.001 µM (UO-31): 88% | GI50 (HCT-116): 1.7 µM | TGI (HCT-116): 5.4 µM | CC50 (HCT-116): > 100 µM | GI50 (Malme-3M [2]): 5.82 µM | TGI (Malme-3M [2]): > 100 µM | CC50 (Malme-3M [2]): > 100 µM | GI50 (M14): 1.97 µM | CC50 (M14): > 100 µM | GI50 (OVCAR-4): 5.13 µM | TGI (OVCAR-4): > 100 µM | CC50 (OVCAR-4): > 100 µM | GI50 (A498): 2.03 µM | LC50 (A498): > 100 µM | TGI (A498): > 100 µM | GI50 (SN12C): 4.49 µM | LC50 (SN12C): > 100 µM | TGI (SN12C): > 100 µM | growth at 1 µM (SK-OV-3 [3]): 19% | growth at 1 µM (MDA-MB-231): 21% | growth at 1 µM [4]: -23% | growth at 10 µM (NCI-H322M [5]): 104% | growth at 10 µM (NCI-H322M [6]): 70% | growth at 10 µM (SNB-75): 1% | growth at 10 µM (Malme-3M [7]): 43% | growth at 10 µM (OVCAR-8): 10% | growth at 10 µM (SK-OV-3 [8]): 27% | growth at 10 µM (BT-549): 24%

COc1cc(C)cc(-c2c(-c3ccnc(-c4ccc(N(C)C)cc4)c3)cnn2CC#N)c1
growth at 1 µM (EKVX): 9% | growth at 1 µM (NCI-H23): 17% | growth at 10 µM (IGROV-1): 20.1% | growth at 10 µM (SK-OV-3 [1]): -3.63% | growth at 10 µM (RXF 393): 23.3% | growth at 10 µM (TK-10): 36.6% | growth at 0.01 µM (MOLT-4): 81% | growth at 0.01 µM (HOP-62): 62% | growth at 0.01 µM (HCC 2998): 30% | growth at 0.01 µM (SW-620): 69% | GI50 (CCRF-CEM): 0.237 µM | LC50 (CCRF-CEM): > 100 µM | TGI (CCRF-CEM): > 100 µM | growth at 0.001 µM (CAKI-1): 124% | growth at 0.001 µM (UO-31): 83% | GI50 (HCT-116): 0.0501 µM | TGI (HCT-116): 1.03 µM | CC50 (HCT-116): > 100 µM | GI50 (Malme-3M [2]): 0.0598 µM | TGI (Malme-3M [2]): > 100 µM | CC50 (Malme-3M [2]): > 100 µM | GI50 (M14): 0.0541 µM | TGI (M14): 0.483 µM | CC50 (M14): > 100 µM | GI50 (OVCAR-4): 0.27 µM | TGI (OVCAR-4): > 100 µM | CC50 (OVCAR-4): > 100 µM | GI50 (A498): 0.132 µM | LC50 (A498): > 100 µM | TGI (A498): > 100 µM | GI50 (SN12C): 0.398 µM | LC50 (SN12C): > 100 µM | TGI (SN12C): > 100 µM | growth at 1 µM (SK-OV-3 [3]): 36% | growth at 1 µM (MDA-MB-231): 17% | growth at 1 µM [4]: 18% | growth at 10 µM (NCI-H322M [5]): 58.9% | growth at 10 µM (NCI-H322M [6]): 21% | growth at 10 µM (SNB-75): 11% | growth at 10 µM (Malme-3M [7]): 13% | growth at 10 µM (OVCAR-8): 8% | growth at 10 µM (SK-OV-3 [8]): 26% | growth at 10 µM (BT-549): -25%
